Measurements as given in ChEMBL document CHEMBL4411301, “Design, Biological Evaluation, and Molecular Modeling of Tetrahydroisoquinoline Derivatives: Discovery of A Potent P-Glycoprotein Ligand Overcoming Multidrug Resistance in Cancer Stem Cells” (J Med Chem, 2019).
Active and inactive are the calls of the source. No cut-off for these calls is given here.

Experiments:
[1] = target: T1, Broad substrate specificity ATP-binding cassette transporter ABCG2 (Homo sapiens, UniProt Q9UNQ0); experiment: Inhibition of BCRP (unknown origin) expressed in MDCK cells assessed as reduction in Hoechst 33342 efflux preincubated for 30 mins followed by Hoechst 3334 addition measured after 30 mins by fluorescence assay; format: cell-based
T1 sequence (Q9UNQ0 whole entry): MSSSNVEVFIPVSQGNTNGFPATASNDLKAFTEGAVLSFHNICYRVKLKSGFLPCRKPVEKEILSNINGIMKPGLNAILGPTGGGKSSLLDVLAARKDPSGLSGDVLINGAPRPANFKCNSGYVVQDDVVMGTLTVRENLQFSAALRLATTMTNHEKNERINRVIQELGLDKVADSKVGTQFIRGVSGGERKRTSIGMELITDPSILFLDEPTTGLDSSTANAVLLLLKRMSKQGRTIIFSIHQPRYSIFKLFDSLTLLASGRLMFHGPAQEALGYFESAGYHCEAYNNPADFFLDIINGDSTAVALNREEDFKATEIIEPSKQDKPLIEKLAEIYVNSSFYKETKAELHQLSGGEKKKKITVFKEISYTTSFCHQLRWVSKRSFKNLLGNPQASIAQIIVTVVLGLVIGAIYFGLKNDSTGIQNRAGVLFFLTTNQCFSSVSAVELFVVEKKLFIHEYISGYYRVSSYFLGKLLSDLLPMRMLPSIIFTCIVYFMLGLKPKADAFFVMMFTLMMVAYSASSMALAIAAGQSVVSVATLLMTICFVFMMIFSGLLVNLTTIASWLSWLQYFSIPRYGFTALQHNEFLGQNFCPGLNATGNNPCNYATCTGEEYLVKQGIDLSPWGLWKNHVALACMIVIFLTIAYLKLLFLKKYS
Procedure, shortened: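 MDCK-BCRP monolayers (30,000 cells/well, confluent overnight) preincubated 30 min at 37 °C with compound (0.1–100 µM final). Hoechst 33342 then added (8 µM final) for 30 min. Cells fixed 20 min in 4% PFA, washed with ice-cold PBS and read at ex 340/em 485 nm. EC50 fitted from % fluorescence increase over basal vs log dose. Mean ± SEM, three experiments in triplicate.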

[2] = target: Multidrug resistance-associated protein 1 (Homo sapiens, UniProt P33527); experiment: Inhibition of MRP1 (unknown origin) expressed in MDCK cells assessed as increase in calcein-AM accumulation incubated for 30 mins by calcein-AM dye based fluorescence assay; format: cell-based
Multidrug resistance-associated protein 1, sequence (P33527 whole entry): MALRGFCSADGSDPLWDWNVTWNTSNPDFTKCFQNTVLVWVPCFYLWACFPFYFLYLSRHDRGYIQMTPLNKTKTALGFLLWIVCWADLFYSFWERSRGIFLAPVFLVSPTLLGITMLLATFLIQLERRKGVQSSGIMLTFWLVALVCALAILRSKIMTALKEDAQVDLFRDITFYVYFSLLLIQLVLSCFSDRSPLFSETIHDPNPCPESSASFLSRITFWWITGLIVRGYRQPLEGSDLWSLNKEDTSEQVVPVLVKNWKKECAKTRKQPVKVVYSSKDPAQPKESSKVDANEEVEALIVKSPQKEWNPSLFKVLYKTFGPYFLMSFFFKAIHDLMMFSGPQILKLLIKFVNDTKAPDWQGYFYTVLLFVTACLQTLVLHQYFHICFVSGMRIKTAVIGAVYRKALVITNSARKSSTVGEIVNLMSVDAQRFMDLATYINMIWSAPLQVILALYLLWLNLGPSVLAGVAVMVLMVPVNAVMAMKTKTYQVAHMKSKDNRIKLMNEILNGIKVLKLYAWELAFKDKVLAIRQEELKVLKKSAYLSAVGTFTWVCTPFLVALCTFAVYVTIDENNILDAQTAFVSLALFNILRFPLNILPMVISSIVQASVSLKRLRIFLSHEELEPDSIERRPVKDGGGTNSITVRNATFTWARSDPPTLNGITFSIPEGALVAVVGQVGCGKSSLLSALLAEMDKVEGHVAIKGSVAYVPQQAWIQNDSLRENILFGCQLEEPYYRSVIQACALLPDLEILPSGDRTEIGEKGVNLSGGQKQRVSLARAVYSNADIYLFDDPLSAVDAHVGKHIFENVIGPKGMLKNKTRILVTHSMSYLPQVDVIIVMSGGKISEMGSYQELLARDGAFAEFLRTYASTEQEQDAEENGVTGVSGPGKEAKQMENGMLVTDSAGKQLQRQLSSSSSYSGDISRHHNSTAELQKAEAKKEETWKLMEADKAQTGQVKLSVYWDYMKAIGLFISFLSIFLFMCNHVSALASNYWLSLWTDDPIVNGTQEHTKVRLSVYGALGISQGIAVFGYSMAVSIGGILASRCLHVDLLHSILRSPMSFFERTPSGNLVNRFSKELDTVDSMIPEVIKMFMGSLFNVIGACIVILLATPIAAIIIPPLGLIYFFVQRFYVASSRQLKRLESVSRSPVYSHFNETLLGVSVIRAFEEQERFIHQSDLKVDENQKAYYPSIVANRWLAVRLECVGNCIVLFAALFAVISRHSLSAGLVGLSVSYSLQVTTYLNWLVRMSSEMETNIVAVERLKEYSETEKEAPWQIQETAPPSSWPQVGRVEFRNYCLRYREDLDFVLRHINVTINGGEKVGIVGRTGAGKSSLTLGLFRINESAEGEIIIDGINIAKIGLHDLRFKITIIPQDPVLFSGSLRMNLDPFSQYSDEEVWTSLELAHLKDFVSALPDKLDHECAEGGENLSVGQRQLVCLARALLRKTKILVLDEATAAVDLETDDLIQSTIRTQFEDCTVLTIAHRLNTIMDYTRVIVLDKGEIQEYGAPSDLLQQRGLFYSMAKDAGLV
Procedure, shortened: (§1)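 MDCK-MDR1 or MDCK-MRP1 cells seeded at 30,000/well and grown to confluence overnight. Compound (0.1–100 µM final, in medium) incubated 30 min at 37 °C, then calcein-AM added (2.5 µM final) for 30 min. Cells washed with ice-cold PBS and read at ex 485/em 535 nm. EC50 fitted from % fluorescence increase over untreated vs log dose. Mean ± SEM, three experiments in triplicate.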

[3] = target: T2, ATP-dependent translocase ABCB1 (Homo sapiens, UniProt P08183); experiment: Inhibition of MDR1 (unknown origin) expressed in MDCK cells assessed as increase in calcein-AM accumulation after 30 mins by calcein-AM dye based fluorescence assay; format: cell-based; procedure, shortened: as §1
T2 sequence (P08183 whole entry): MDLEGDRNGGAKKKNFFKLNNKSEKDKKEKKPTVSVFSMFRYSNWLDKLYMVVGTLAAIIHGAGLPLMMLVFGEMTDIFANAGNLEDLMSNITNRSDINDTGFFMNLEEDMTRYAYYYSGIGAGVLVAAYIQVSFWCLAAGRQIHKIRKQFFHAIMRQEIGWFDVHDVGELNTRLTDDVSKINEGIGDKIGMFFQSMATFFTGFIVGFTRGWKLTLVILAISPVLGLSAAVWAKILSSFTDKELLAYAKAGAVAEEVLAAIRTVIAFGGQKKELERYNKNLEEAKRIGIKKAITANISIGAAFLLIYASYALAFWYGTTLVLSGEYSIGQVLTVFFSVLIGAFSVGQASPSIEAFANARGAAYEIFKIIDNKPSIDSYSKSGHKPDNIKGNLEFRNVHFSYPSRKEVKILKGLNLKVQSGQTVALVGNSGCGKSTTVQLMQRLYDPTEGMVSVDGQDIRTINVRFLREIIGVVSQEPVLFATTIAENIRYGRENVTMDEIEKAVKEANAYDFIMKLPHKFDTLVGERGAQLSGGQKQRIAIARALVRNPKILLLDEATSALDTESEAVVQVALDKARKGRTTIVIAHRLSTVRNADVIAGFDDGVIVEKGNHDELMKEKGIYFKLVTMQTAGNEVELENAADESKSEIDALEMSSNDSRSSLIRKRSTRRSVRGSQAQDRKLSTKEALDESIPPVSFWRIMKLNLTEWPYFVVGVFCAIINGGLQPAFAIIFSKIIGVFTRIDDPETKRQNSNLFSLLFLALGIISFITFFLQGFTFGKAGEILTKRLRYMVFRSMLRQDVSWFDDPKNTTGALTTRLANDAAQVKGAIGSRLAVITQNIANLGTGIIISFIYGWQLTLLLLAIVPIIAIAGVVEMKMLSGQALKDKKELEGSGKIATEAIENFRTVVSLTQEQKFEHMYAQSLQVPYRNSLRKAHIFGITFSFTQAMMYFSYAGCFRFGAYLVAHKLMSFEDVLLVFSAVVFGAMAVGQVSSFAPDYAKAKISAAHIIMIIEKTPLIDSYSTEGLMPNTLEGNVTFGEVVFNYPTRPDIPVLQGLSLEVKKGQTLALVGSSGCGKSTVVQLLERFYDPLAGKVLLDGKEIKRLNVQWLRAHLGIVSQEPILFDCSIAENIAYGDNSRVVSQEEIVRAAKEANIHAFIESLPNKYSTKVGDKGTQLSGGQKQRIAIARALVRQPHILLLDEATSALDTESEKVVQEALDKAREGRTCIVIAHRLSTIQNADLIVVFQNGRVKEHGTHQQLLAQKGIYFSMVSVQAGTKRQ

[4] = target: MDR1 (ABCB1, P-glycoprotein) (Homo sapiens, UniProt P08183); experiment: Activity at MDR1 in human Caco2 cells assessed as efflux ratio of apparent permeability from basolateral to apical side over apical to basolateral side; format: cell-based; settings: Caco-2
MDR1 (ABCB1, P-glycoprotein), sequence (P08183 whole entry): as above
Procedure, shortened: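 Caco-2 cells grown 21 days on filter inserts, then washed with HBSS and equilibrated 30 min at 37 °C. Compound at 100 µM added to the donor side and incubated 120 min at 37 °C. Papp in nm/s calculated as (VA/Area) × ([drug]acceptor/[drug]initial)/time, membrane area 0.11 cm2. BA/AB ratio from two independent experiments.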

Homo sapiens [5] = species on record: Homo sapiens; experiment: Induction of intracellular doxorubicin accumulation in human differentiated primary mesothelioma stem cells at 10 to 10000 nM after 3 hrs by spectrofluorimetric analysis; format: functional, cell-based
Procedure, shortened: (§2)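 Differentiated or stem cells from primary glioblastoma or mesothelioma of 3 patients (stem cells used within passage 6). Incubated 3 h with 5 µM doxorubicin, alone or with compound (DMSO 1% v/v). Washed, lysed in ethanol/0.3 N HCl, doxorubicin fluorescence read at ex 475/em 553 nm and expressed as nmol/mg cell protein via calibration curve. Duplicates, n=3, mean ± SEM.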

[6] = target: T2, ATP-dependent translocase ABCB1; experiment: Inhibition of MDR1 in human MSC assessed as increase in doxorubicin-induced cell toxicity at 10 nM after 24 hrs by LDH release assay; settings: 0.01 µM
[7] = target: T2, ATP-dependent translocase ABCB1; experiment: Inhibition of MDR1 in human primary glioblastoma stem cells assessed as increase in doxorubicin-induced reduction in cell viability at 10 nM after 72 hrs by ATPlite luminescence assay; settings: 0.01 µM
Procedure, shortened: (§3)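 Primary glioblastoma or mesothelioma differentiated and stem cells incubated 72 h with medium, 5 µM doxorubicin, 10 nM compound or 1 µM elacridar, alone or combined (DMSO 1% v/v). Viability by ATPlite luminescence as % of untreated RLU. Quadruplicates, n=3, mean ± SEM, one-way ANOVA.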

[8] = target: T2, ATP-dependent translocase ABCB1; experiment: Inhibition of MDR1 in human primary glioblastoma stem cells assessed as increase in doxorubicin-induced reduction in cell viability at 10 nM after 24 hrs by LDH release assay; settings: 0.01 µM
[9] = target: T2, ATP-dependent translocase ABCB1; experiment: Inhibition of MDR1 in human primary glioblastoma stem cells assessed as increase in intracellular doxorubicin accumulation at 10 to 10000 nM after 3 hrs by spectrofluorimetric analysis; format: cell-based; procedure, shortened: as §2
Homo sapiens [10] = species on record: Homo sapiens; experiment: Potentiation of doxorubicin-induced cytotoxicity in human differentiated primary glioblastoma cells assessed as increase in doxorubicin-induced reduction in cell viability at 10 nM after 72 hrs by ATPlite luminescence assay; format: functional, cell-based; procedure, shortened: as §3
Homo sapiens [11] = species on record: Homo sapiens; experiment: Potentiation of doxorubicin-induced cytotoxicity in human differentiated primary glioblastoma cells assessed as increase in doxorubicin-induced reduction in cell viability at 10 nM after 24 hrs by LDH release assay; format: functional, cell-based
Homo sapiens [12] = species on record: Homo sapiens; experiment: Induction of doxorubicin accumulation in P-gp knocked out human primary mesothelioma stem cells co-expressing CRISPR-Cas at 10 nM after 3 hrs by spectrofluorimetric analysis; format: functional
Procedure, shortened: (§4)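 Patient-derived glioblastoma (line 4, patient #2) or mesothelioma (line 5, patient #1) stem cells, untreated, scrambled CRISPR-Cas or P-gp CRISPR-Cas knockout. Incubated 3 h with 5 µM doxorubicin. Cells lysed in ethanol/0.3 N HCl and doxorubicin read fluorimetrically at ex 475/em 553 nm, converted to nmol/mg protein by calibration. Duplicates, n=3, mean ± SEM, one-way ANOVA.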

Homo sapiens [13] = species on record: Homo sapiens; experiment: Potentiation of doxorubicin-induced cytotoxicity in human differentiated primary mesothelioma cells assessed as increase in doxorubicin-induced reduction in cell viability at 10 nM after 72 hrs by ATPlite luminescence assay; format: functional, cell-based; procedure, shortened: as §3
[14] = target: T2, ATP-dependent translocase ABCB1; experiment: Inhibition of MDR1 in human primary mesothelioma stem cells assessed as increase in intracellular doxorubicin accumulation at 10 to 10000 nM after 3 hrs by spectrofluorimetric analysis; format: cell-based; procedure, shortened: as §2
[15] = target: T2, ATP-dependent translocase ABCB1; experiment: Inhibition of MDR1 in human GSC assessed as increase in doxorubicin-induced cell toxicity at 10 nM after 24 hrs by LDH release assay; settings: 0.01 µM
[16] = target: T2, ATP-dependent translocase ABCB1; experiment: Inhibition of MDR1 (unknown origin) expressed in MDCK1 cells assessed as potentiation of doxorubicin-induced decrease in cell proliferation at 1 uM administered alone on day 2 followed by drug addition day 3 along with doxorubicin addition by MTT assay; format: cell-based
Procedure, shortened: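 MDCK-MDR1 cells, 10000/well. On day 2, compound alone at 10 nM, 100 nM or 1 µM. On day 3, medium replaced with compound alone or with 10 µM doxorubicin; 48 h assay. MTT 0.5 mg/mL for 3–4 h at 37 °C, formazan dissolved in DMSO/EtOH 1:1, absorbance read at 570/630 nm. Solvent 1% v/v DMSO. Mean ± SEM, two experiments in triplicate; one-way ANOVA.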

[17] = Cytotoxicity against human MSC at 10 nM after 24 hrs by LDH release assay; settings: 0.01 µM
Homo sapiens [18] = species on record: Homo sapiens; experiment: Induction of doxorubicin accumulation in P-gp knocked out human primary glioblastoma stem cells co-expressing CRISPR-Cas at 10 nM after 3 hrs by spectrofluorimetric analysis; format: functional; procedure, shortened: as §4
[19] = Cytotoxicity against human GSC at 10 nM after 24 hrs by LDH release assay; settings: 0.01 µM
Homo sapiens [20] = species on record: Homo sapiens; experiment: Induction of intracellular doxorubicin accumulation in human differentiated primary glioblastoma cells at 10 to 10000 nM after 3 hrs by spectrofluorimetric analysis; format: functional, cell-based; procedure, shortened: as §2
Homo sapiens [21] = species on record: Homo sapiens; experiment: Potentiation of doxorubicin-induced cytotoxicity in human differentiated primary mesothelioma cells assessed as increase in doxorubicin-induced reduction in cell viability at 10 nM after 24 hrs by LDH release assay; format: functional, cell-based
[22] = target: T2, ATP-dependent translocase ABCB1; experiment: Inhibition of MDR1 in human primary mesothelioma stem cells assessed as increase in doxorubicin-induced reduction in cell viability at 10 nM after 24 hrs by LDH release assay; settings: 0.01 µM
[23] = target: T2, ATP-dependent translocase ABCB1; experiment: Inhibition of MDR1 in human primary mesothelioma stem cells assessed as increase in doxorubicin-induced reduction in cell viability at 10 nM after 72 hrs by ATPlite luminescence assay; settings: 0.01 µM; procedure, shortened: as §3

Compound | EC50 [2] | EC50 ([3]; read-out: EC50) [nM] | efflux ratio [4] | EC50 ([1]; mdck) | also measured
COc1cc2c(cc1OC)CN(Cc1ccc(-c3ccc4c(c3)C(N3CCc5cc(OC)c(OC)cc5C3)C(=O)N4)cc1)CC2 (configuration not stated) | Not Active | 1200 | 8.5 | – | EC50 ([1]; read-out: EC50): 1800 nM
COc1cc2c(cc1OC)CN(Cc1ccc(-c3ccc(NS(=O)(=O)c4ccccc4)cc3)cc1)CC2 | Not Active | 870 | 15 | Not Active | –
COc1cc2c(cc1OC)CN(Cc1ccc(-c3ccc4[nH]c(=O)[nH]c4c3)cc1)CC2 | Not Active | 29500 | 15 | Not Active | –
CNC(=O)Nc1ccc(-c2ccc(CN3CCc4cc(OC)c(OC)cc4C3)cc2)cc1 | Not Active | 3100 | 12.8 | Not Active | –
CCCCNC(=O)Nc1ccc(-c2ccc(CN3CCc4cc(OC)c(OC)cc4C3)cc2)cc1 | Not Active | 320 | 12.8 | – | EC50 ([1]; read-out: EC50): 46000 nM
COc1cc2c(cc1OC)CN(Cc1ccc(-c3ccc(NS(C)(=O)=O)cc3)cc1)CC2 | Not Active | 5200 | 5 | Not Active | –
COc1cc2c(cc1OC)CN(Cc1ccc(-c3ccc4c(ccn4S(=O)(=O)c4ccccc4)c3)cc1)CC2 | Not Active | 19200 | 4.2 | Not Active | –
COc1cc2c(cc1OC)CN(Cc1ccc(-c3ccc(NC(C)=O)cc3)cc1)CC2 | Not Active | 1520 | 13.6 | Not Active | –
COc1cc2c(cc1OC)CN(Cc1ccc(-c3ccc4[nH]ccc4c3)cc1)CC2 | Not Active | 21200 | 1.9 | Not Active | –
CCNC(=O)Nc1ccc(-c2ccc(CN3CCc4cc(OC)c(OC)cc4C3)cc2)cc1 | Not Active | 1700 | 9.3 | Not Active | –
CCCNC(=O)Nc1ccc(-c2ccc(CN3CCc4cc(OC)c(OC)cc4C3)cc2)cc1 | Not Active | 1100 | 17.6 | Not Active | –
COc1cc2c(cc1OC)CN(Cc1ccc(-c3ccc4[nH]ncc4c3)cc1)CC2 | Not Active | 900 | 12 | Not Active | –
COc1cc2c(cc1OC)CN(Cc1ccc(-c3ccc(O)cc3)cc1)CC2 | – | – | 1.3 | – | –
COc1cc2c(cc1OC)CN(Cc1ccc(-c3ccc4c(c3)C(=O)C(=O)N4)cc1)CC2 | Not Active | 21400 | 8.1 | Not Active | –
COc1cc2c(cc1OC)CN(Cc1ccc(-c3ccc4[nH]cnc4c3)cc1)CC2 | Not Active | 6930 | 9.2 | Not Active | –
COc1cc2c(cc1OC)CN(Cc1ccc(-c3ccc(N(S(=O)(=O)c4ccccc4)S(=O)(=O)c4ccccc4)cc3)cc1)CC2 | Not Active | 15.3 | > 20 | Not Active | Activity (Homo sapiens [5]): inactive; inhibition (INH) [6]: Active; inhibition (INH) [7]: Active; inhibition (INH) [8]: Active; inhibition (INH) [9]: Active; Activity (Homo sapiens [10]): inactive; Activity (Homo sapiens [11]): inactive; Activity (Homo sapiens [12]): inactive; Activity (Homo sapiens [13]): inactive; inhibition (INH) [14]: Active; inhibition (INH) [15]: Active; inhibition (INH) [16]: Active; Activity [17]: Non-Toxic; Activity (Homo sapiens [18]): inactive; Activity [19]: Non-Toxic; Activity (Homo sapiens [20]): inactive; Activity (Homo sapiens [21]): inactive; inhibition (INH) [22]: Active; inhibition (INH) [23]: Active
COc1cc2c(cc1OC)CN(Cc1ccc(-c3ccc(NC(=O)c4ccccc4)cc3)cc1)CC2 | Not Active | – | 19.9 | Not Active | EC50 ([3]; mdck): Not Active
COc1cc2c(cc1OC)CN(Cc1ccc(-c3ccc4c(c3)CC(=O)N4)cc1)CC2 | Not Active | 1470 | 3.6 | Not Active | –
COc1cc2c(cc1OC)CN(Cc1ccc(-c3ccc(NC(=O)Nc4ccccc4)cc3)cc1)CC2 | Not Active | 980 | > 20 | Not Active | –
